# Bioassay records as filed in PubChem BioAssay.
# L major viab – Leishmania major promastigote growth inhibition, primary screen | 9% of 200,000 active | inhibition, % at 10 µM | Leishmania major promastigotes, resazurin fluorescence viability; in the data active means inhibition above about 50%;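 further: promastigotes grown with compound for 44 hours at 28 °C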
# BaF3 tox – parental Ba/F3 cell viability inhibition, counter-screen for JAK2V617F inhibitor project, murine pro-B, CellTiter-Glo luminescence; CellTiter-Glo ATP luminescence; inhibition, % at 5.6 µM; 1.1% of 220,000 active;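 active means inhibition above a per-campaign cutoff, the mean inhibition of all tested compounds plus 3 SD, cut at about 27% in these data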
# Ba/F3 V617F tox – reduced viability of JAK2V617F-dependent Ba/F3 cells, primary screen, JAK2V617F inhibitor project, cell-based, Ba/F3 EpoR-JAK2V617F, luminescence | ATP luminescence | inhibition, % at 5.6 µM | 1.1% of 220,000 active | AID 1446, 2008;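 active means inhibition above the campaign mean plus 3 SD over all tested compounds, cut at about 24% in these data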;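 further: cytokine-independent growth of Ba/F3 cells driven by EpoR plus mutant JAK2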
# bCat nuc transl – modulators of beta-catenin nuclear translocation, primary screen, imaging, HeLa cells, immunofluorescence, high-content. AID 1665, 2009. 0.3% of 190,000 active. nuclear translocation activity, % at 5 µM;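 active means nuclear translocation activity above 50% at 5 µM, with a well cell count of 50 or more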;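 further: per-cell ratio of nuclear to cytoplasmic median beta-catenin stain intensity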
#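 Assay system: human HeLa cells, native beta-catenin; doses: 5 µM primary, 0.02–20 µM confirmation; incubation: compound treatment 24 h, 37°C, 5% CO2; technique: fluorescence imaging of beta-catenin antibody stain plus DAPI; measure: % activation, nuclear-to-cytoplasmic median beta-catenin signal ratio per cell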
# MT stabilizer – microtubule stabilizers in HeLa cells, primary screen, imaging, high-content imaging; 0.83% of 200,000 active; HeLa tubulin immunostaining HCS, 24 h; share of cells brighter than vehicle mean+2SD; % tubulin-high responders, % at 10 µM;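 active means plate Z-score above 3 for both tubulin-high and condensed-nucleus cell shares, with cell loss under 80%, at 10 µM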;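 further: anti alpha tubulin signal scored within the nucleus-defined area of each cell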
# APP transl inh – inhibitors of APP translation via 5'UTR reporter, primary screen, APP 5'UTR luciferase, SH-SY5Y cells; SH-SY5Y APP 5'UTR-luciferase reporter, luminescence; inhibition, % at 2 µM; 0.82% of 190,000 active;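 active means inhibition above a set limit, derived from the sample mean plus 3 SD, cut at about 45% in these data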
# A number is an active result; - = inactive; . = no result shown. An excerpt weighted towards active compounds, which were near 9.6% of everything screened.
SMILES,L major viab,BaF3 tox,Ba/F3 V617F tox,bCat nuc transl,MT stabilizer,APP transl inh
O=C(NC(=S)NNC(=O)c1cnccn1)c1ccc(Cl)cc1,.,-,-,-,.,.
CCNc1nc(NCC)n2c(SC(C(=O)Nc3cc(Cl)cc(Cl)c3)c3ccccc3)nnc2n1 (centres undefined),-,-,-,-,-,-
COc1ccc(C(=O)/C=C/c2ccc(OC)c(Cn3nnc4ccccc43)c2)cc1,85,-,-,-,-,-
COc1cc(/C=N/NC(=O)CN(CCc2ccccc2)S(=O)(=O)c2ccc(NC(C)=O)cc2)cc(OC)c1OC,60,-,-,-,-,-
CN(c1ccccc1)S(=O)(=O)c1cccc(NC(=O)CCN2C(=O)C3CCCCC3C2=O)c1 (centres undefined),-,-,-,-,-,-
Cc1cc(Br)ccc1NC(=O)c1ccccc1-c1ccccc1,-,-,-,-,-,-
O/N=C/c1ccc(OCc2ccccc2)c(Br)c1,57,-,-,.,-,-
CN(C)CCC(=O)c1ccc2c(c1)OCO2,98.5,-,-,-,-,-
COc1cc(CNCc2ccccn2)ccc1OCc1cccc(Cl)c1,99,-,-,.,-,-
Cc1ccc(C(=O)/C=C/c2ccccc2)o1,83,-,-,-,-,-
CNC(=S)N/N=C1\CC(c2ccccc2)Oc2ccccc21 (centres undefined),-,-,-,-,-,-
Cc1oc2c(CN3CCOCC3)c(O)ccc2c(=O)c1-c1ccc(Br)cc1,98.6,-,-,-,-,-
COc1cc(/C=N/NC(=O)c2cccnc2)ccc1OCC(=O)Nc1c(C)cc(C)cc1C,54,-,-,.,-,-
CCOc1ccc(C2=Nc3ccc(Br)cc3C(c3ccc(N4CCOCC4)cc3)=NN2)cc1,-,-,-,-,-,-
COc1cccc(-c2csc(N3CCN(C(=S)Nc4ccccc4OC)CC3)n2)c1,93,-,-,-,-,-
Cc1c(N2CCCC2)cc2c(c1NC(=O)c1ccccc1Cl)C(C)(C)CC2(C)C,.,-,-,-,.,.
COc1cccc(C(=O)NC(Cc2ccccc2)c2ccc3c(c2)OCCCO3)c1 (centres undefined),-,-,-,-,-,-
Cc1ccccc1CC1(CO)CCCN(Cc2ccc(C#CC(C)(C)O)cc2)C1 (centres undefined),85,-,-,-,-,-
O=C1c2ccccc2-c2ccc(C(=O)N3CCCCC3)cc21,-,-,-,-,-,-
Cc1sc2cc3c(c(C(=O)c4ccccc4)[n+]2c1C)-c1cccc2cccc-3c12,100.5,88.5,100.0,-,-,-
CCOc1cc(/C=C(\CC(=O)O)c2nc3ccccc3s2)ccc1OC,98,41,-,-,-,-
O=P(c1ccccc1)(c1ccccc1)N(c1ccccc1)c1ccccc1,65,-,-,-,-,-
O=S(=O)(NCC(Nc1ccc(Cl)cc1)c1ccccc1)c1ccccc1 (centres undefined),-,-,-,.,-,-
CO/N=C\CC(=O)Nc1ccc(Cl)cc1Cl,-,-,-,-,10.4,-
COc1ccc(N2CCN(c3nc(NC(C)(C)C)nc(N4CCCCC4)n3)CC2)cc1,97.1,-,-,.,-,-
SMILES,L major viab,BaF3 tox,Ba/F3 V617F tox,bCat nuc transl,MT stabilizer,APP transl inh
CCn1c(SCC(=O)Nc2ccc(N3CCOCC3)cc2)nnc1-c1ccc(OC)cc1,-,-,-,-,-,.
CCSc1nc2c(c(=O)[nH]1)C(c1cccs1)C(C(=O)OC)=C(C)N2 (centres undefined),-,-,-,-,-,-
CN(C)c1ncc(CN2CCC(CO)(CCCc3ccccc3)CC2)s1,.,-,-,-,.,.
Cc1ccc(C(=O)OCn2ncc(Cl)c(Cl)c2=O)cc1,101,56,39,-,-,92
Nc1nc(C(=O)N2CCOCC2)nn1S(=O)(=O)c1ccc(Cl)cc1,-,-,-,.,-,-
Cc1cc2oc(C(=O)N(Cc3ccccc3)C3CCS(=O)(=O)C3)cc(=O)c2cc1Cl (centres undefined),50.2,-,-,.,-,-
COc1ccc(Nc2nc(N3CCCC3)c3ccccc3n2)cc1,100,-,-,-,-,-
O=C1C(Cc2ccc(F)cc2)SC(=Nc2ccccc2)N1c1ccccc1 (centres undefined),-,-,-,-,-,-
O=C(/C=C/c1ccco1)Nc1ccc(N2CCCC2)cc1,-,-,-,-,25,-
O=C(CCNC(=O)c1ccccc1Cl)Nc1nnc(C2CC2)s1,-,-,-,-,-,-
NC(=O)c1ccc(N=Nc2c(-c3ccccc3)[nH]n(-c3ccccc3)c2=O)cc1,-,-,-,-,-,68.7
COc1cc(/C=N/OCC(=O)Nc2cc(C)on2)ccc1OCc1ccccc1,64,-,-,-,-,-
O=C(Nc1ccc(N2CCCC2)cc1)c1ccc(Br)o1,-,-,-,-,-,-
COc1ccc(NC(=S)N2CCC(c3nc4ccc(Cl)cc4[nH]3)CC2)c(OC)c1,-,-,-,-,-,-
CC(NC(=O)Cn1ncc(Cl)c(Cl)c1=O)C12CC3CC(CC(C3)C1)C2 (centres undefined),100,75,63,-,-,96
CC(C)(C)c1ccc(NC(=O)COC(=O)c2ccc(NS(=O)(=O)c3ccc(F)c(F)c3)cc2)cc1,-,-,-,-,-,-
Cc1ccc(C23CC4CC(CC(NC(=O)NCCN(C)C)(C4)C2)C3)cc1,99,-,-,-,-,-
CN(Cc1ccccc1)c1nc2c(c(=O)[nH]c(=O)n2C)n1Cc1ccccc1,-,-,-,-,-,-
COc1ccc(/C=N/n2cncn2)cc1Cn1nc(C)c([N+](=O)[O-])c1C,.,-,-,-,.,.
Cc1ccc(SCC(=O)Nc2c(Br)cnn2C)cc1,.,-,-,-,.,.
CCOC(=O)c1c(C)[nH]c(C)c1C(=O)COc1ncnc2ccccc12,-,-,-,-,-,-
CC(NC(=O)/C(C#N)=C/c1ccc(Cl)c([N+](=O)[O-])c1)c1ccccc1 (centres undefined),100,-,-,-,-,-
COc1ccc(CCN(C)Cc2ccc(OCc3ccccc3)c(OC)c2)cc1OC,64,-,-,-,-,-
CC(=O)C1=C(C)Nc2ncnn2C1c1ccc(Cl)cc1 (centres undefined),-,-,-,-,-,-
CC1CCCCC12NC(=S)N(c1ccccc1)N2 (centres undefined),.,-,-,-,.,.
COc1cccc(C2=NC(C)(C)NC(c3ccccc3O)C2)c1 (centres undefined),96.7,-,-,-,-,-
COCCn1c(SCc2nc3scc(-c4ccc(Cl)cc4)c3c(=O)[nH]2)nnc1-c1cccc(C)c1,-,-,-,-,-,-
Cc1nc(CS(=O)(=O)c2ccc(Cl)cc2)cc(Sc2ccc(Cl)cc2)n1,-,-,-,-,-,-
O=C(/C=C/c1ccco1)NC(=S)Nc1cccc([N+](=O)[O-])c1,-,-,-,-,15,-
O=C(CSc1nnc2ccccn12)Nc1ccc2c(c1)OCCO2,-,-,-,-,-,-
